The test system of the first assay is Trypanosoma brucei. Briefly: Percentage of activity against Trypanosoma brucei at 12.5 uM. The class given is functional.
Conditions: not given
The method, boiled down:
(§1)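 Bloodstream-form T. brucei in HMI-9 medium, 10 000 parasites/well, exposed to 12.5, 6.25, 3.13 and 1.56 µM drug for 4 days. Read-out is % inhibition of parasite multiplication. Macrophage toxicity judged on mouse primary peritoneal macrophages.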
Consider `COc1ccc2nc3cc(Cl)ccc3c(NCCCN(CCCNc3c4ccc(Cl)cc4nc4ccc(OC)cc34)C(=O)CCC(=O)N3CCOCC3)c2c1`, for which the “Inhibition of parasite multiplication” value is reported as 100%.

`COc1ccc2nc3cc(Cl)ccc3c(NCCCN(CCCNc3c4ccc(Cl)cc4nc4ccc(OC)cc34)C(=O)C(CC(=O)O)NC(=O)OC(C)(C)C)c2c1` (centres undefined): the “Inhibition of parasite multiplication” value is listed as 100%.

The next assay concerns Leishmania infantum. Briefly: Percentage of activity against Leishmania infantum 6.25 uM. The class given is functional.
Conditions: not given
The method, boiled down:
(§2)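 Starch-stimulated mouse peritoneal macrophages, 30 000/well, infected after 24 h with spleen-derived L. infantum amastigotes (10:1) together with 2-fold drug dilutions (12.5–1.56 µM). Incubated 7 days at 37 °C, 5% CO2. Wright-stained slides scored microscopically as % reduction of total parasite load or of infected macrophages. Uninfected treated cultures judged microscopically for macrophage toxicity.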
For `COc1ccc2nc3cc(Cl)ccc3c(NCCCN(CCCNc3c4ccc(Cl)cc4nc4ccc(OC)cc34)C(=O)CCC(=O)N3CCOCC3)c2c1`, the “Antileishmanial activity (% reduction of parasite load)” value was determined as 0%.

Consider `COc1ccc2nc3cc(Cl)ccc3c(NCCCN(CCCNc3c4ccc(Cl)cc4nc4ccc(OC)cc34)C(=O)C(CC(=O)O)NC(=O)OC(C)(C)C)c2c1` (centres undefined), for which the “Antileishmanial activity (% reduction of parasite load)” value came to 0%.

The next assay deals with Trypanosoma cruzi. Briefly: Percentage of activity against Trypanosoma cruzi at 1.56 uM. The class given is functional.
Conditions: not given
The method, boiled down: (§3)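 Mouse peritoneal macrophages, 30 000/well, infected after 24 h with about 100 000 T. cruzi trypomastigotes per well plus 2-fold drug dilutions (12.5–1.56 µM). Incubated 4 days at 37 °C, 5% CO2. Methanol-fixed, Giemsa-stained and scored microscopically as % reduction of total parasite load (free trypomastigotes plus intracellular amastigotes) versus untreated controls.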
`COc1ccc2nc3cc(Cl)ccc3c(NCCCN(CCCNc3c4ccc(Cl)cc4nc4ccc(OC)cc34)C(=O)CCC(=O)N3CCOCC3)c2c1` registered a Parasite load reduction of 0%.

`COc1ccc2nc3cc(Cl)ccc3c(NCCCN(CCCNc3c4ccc(Cl)cc4nc4ccc(OC)cc34)C(=O)C(CC(=O)O)NC(=O)OC(C)(C)C)c2c1` (centres undefined) showed a Parasite load reduction of 0%.

A further assay relates to Plasmodium falciparum. Briefly: In vitro sensitivity for Plasmodium falciparum FcB1R.
Conditions: not given
The class given is functional, organism-based. The essentials:
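Asynchronous P. falciparum cultures in human erythrocytes (0.5% parasitemia, 1% haematocrit) exposed to serially diluted drug for 24 h at 37 °C. [3H]hypoxanthine (0.5 µCi/well) then added for a further 24 h. Uptake compared with drug-free controls on the same plate. IC50 taken from the concentration–response curve, averaged over independent experiments. DMSO ≤0.1%.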
In the case of `COc1ccc2nc3cc(Cl)ccc3c(NCCCN(CCCNc3c4ccc(Cl)cc4nc4ccc(OC)cc34)C(=O)CCC(=O)N3CCOCC3)c2c1`, the IC50 is 436 nM.

Compound `COc1ccc2nc3cc(Cl)ccc3c(NCCCN(CCCNc3c4ccc(Cl)cc4nc4ccc(OC)cc34)C(=O)C(CC(=O)O)NC(=O)OC(C)(C)C)c2c1` (centres undefined) gave a half-maximal inhibitory concentration (IC50) of over 500 nM.

Another assay concerns Trypanosoma cruzi. Briefly: Percentage of activity against Trypanosoma cruzi at 12.5 uM. The class given is functional.
Conditions: not given
The essentials: as §3
For the compound `COc1ccc2nc3cc(Cl)ccc3c(NCCCN(CCCNc3c4ccc(Cl)cc4nc4ccc(OC)cc34)C(=O)CCC(=O)N3CCOCC3)c2c1`, the “T. cruzi parasite load reduction” value came to 60%.

On to `COc1ccc2nc3cc(Cl)ccc3c(NCCCN(CCCNc3c4ccc(Cl)cc4nc4ccc(OC)cc34)C(=O)C(CC(=O)O)NC(=O)OC(C)(C)C)c2c1` (centres undefined), for which the “T. cruzi parasite load reduction” value came to 80%.

Another assay concerns Trypanosoma cruzi. Briefly: Percentage of activity against Trypanosoma cruzi at 6.25 uM Concentration. The class given is functional.
Conditions: not given
The method, boiled down: as §3
For `COc1ccc2nc3cc(Cl)ccc3c(NCCCN(CCCNc3c4ccc(Cl)cc4nc4ccc(OC)cc34)C(=O)CCC(=O)N3CCOCC3)c2c1`, the “Reduction of T. cruzi parasite load” value is given as 0%.

With `COc1ccc2nc3cc(Cl)ccc3c(NCCCN(CCCNc3c4ccc(Cl)cc4nc4ccc(OC)cc34)C(=O)C(CC(=O)O)NC(=O)OC(C)(C)C)c2c1` (centres undefined), the “Reduction of T. cruzi parasite load” value stood at 0%.

In a further assay the test system is Leishmania infantum. Briefly: Percentage of activity against Leishmania infantum at 1.56 uM. The class given is functional.
Conditions: not given
The essentials:
as §2
With `COc1ccc2nc3cc(Cl)ccc3c(NCCCN(CCCNc3c4ccc(Cl)cc4nc4ccc(OC)cc34)C(=O)CCC(=O)N3CCOCC3)c2c1`, the “Antileishmanial activity (% reduction of parasite load)” value is recorded as 0%.

With `COc1ccc2nc3cc(Cl)ccc3c(NCCCN(CCCNc3c4ccc(Cl)cc4nc4ccc(OC)cc34)C(=O)C(CC(=O)O)NC(=O)OC(C)(C)C)c2c1` (centres undefined), the “Antileishmanial activity (% reduction of parasite load)” value is 0%.

The next assay has as its system Trypanosoma brucei. Briefly: Percentage of activity against Trypanosoma brucei at 1.56 uM. The class given is functional.
Conditions: not given
The essentials:
as §1
For `COc1ccc2nc3cc(Cl)ccc3c(NCCCN(CCCNc3c4ccc(Cl)cc4nc4ccc(OC)cc34)C(=O)CCC(=O)N3CCOCC3)c2c1`, the “Percent inhibition of parasite multiplication” value is 100%.

Consider `COc1ccc2nc3cc(Cl)ccc3c(NCCCN(CCCNc3c4ccc(Cl)cc4nc4ccc(OC)cc34)C(=O)C(CC(=O)O)NC(=O)OC(C)(C)C)c2c1` (centres undefined), for which the “Percent inhibition of parasite multiplication” value amounted to 100%.

A further assay concerns Leishmania infantum. Briefly: In Vitro evaluation for the percentage of activity towards Leishmania infantum at 12.5 uM Concentration. The class given is functional.
Conditions: not given
The method, boiled down: as §2
Consider `COc1ccc2nc3cc(Cl)ccc3c(NCCCN(CCCNc3c4ccc(Cl)cc4nc4ccc(OC)cc34)C(=O)CCC(=O)N3CCOCC3)c2c1`, for which the “Percent inhibition of Leishmania infantum” value is 0%.

Take `COc1ccc2nc3cc(Cl)ccc3c(NCCCN(CCCNc3c4ccc(Cl)cc4nc4ccc(OC)cc34)C(=O)C(CC(=O)O)NC(=O)OC(C)(C)C)c2c1` (centres undefined): the “Percent inhibition of Leishmania infantum” value was found to be 0%.

The next assay has as its system Trypanosoma cruzi. Briefly: Percentage of activity against Trypanosoma cruzi at 3.13 uM.
Conditions: not given
The class given is functional. The essentials: as §3
In the case of `COc1ccc2nc3cc(Cl)ccc3c(NCCCN(CCCNc3c4ccc(Cl)cc4nc4ccc(OC)cc34)C(=O)CCC(=O)N3CCOCC3)c2c1`, the “Reduction of T. cruzi parasite load” value amounted to 0%.

As to `COc1ccc2nc3cc(Cl)ccc3c(NCCCN(CCCNc3c4ccc(Cl)cc4nc4ccc(OC)cc34)C(=O)C(CC(=O)O)NC(=O)OC(C)(C)C)c2c1` (centres undefined), the “Reduction of T. cruzi parasite load” value is 0%.

The subject of a further assay is Leishmania infantum. Briefly: Percentage of activity against Leishmania infantum at 3.13 uM. The class given is functional.
Conditions: not given
The method, boiled down: as §2
For `COc1ccc2nc3cc(Cl)ccc3c(NCCCN(CCCNc3c4ccc(Cl)cc4nc4ccc(OC)cc34)C(=O)CCC(=O)N3CCOCC3)c2c1`, the “Percent antileishmanial activity (reduction of parasite load)” value was 0%.

Consider `COc1ccc2nc3cc(Cl)ccc3c(NCCCN(CCCNc3c4ccc(Cl)cc4nc4ccc(OC)cc34)C(=O)C(CC(=O)O)NC(=O)OC(C)(C)C)c2c1` (centres undefined), for which the “Percent antileishmanial activity (reduction of parasite load)” value is 0%.

A further assay deals with MRC5. Briefly: Cytotoxicity on MRC-5 cells at 25 uM. Particulars: Homo sapiens. The class given is functional. The method, boiled down:
(§4)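 MRC-5 human diploid embryonic lung cells seeded at 5 000/well, washed after 24 h, then given 2-fold drug dilutions (25, 12.5, 6.25, 3.13 µM) in RPMI + 5% FCS, final DMSO below 0.5%. Incubated 7 days at 37 °C, 5% CO2. MTT colorimetric read-out, scored as % reduction of absorbance at 540 nm versus untreated controls.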
Take `COc1ccc2nc3cc(Cl)ccc3c(NCCCN(CCCNc3c4ccc(Cl)cc4nc4ccc(OC)cc34)C(=O)CCC(=O)N3CCOCC3)c2c1`: the cytotoxicity at 25 µM stood at 60%.

`COc1ccc2nc3cc(Cl)ccc3c(NCCCN(CCCNc3c4ccc(Cl)cc4nc4ccc(OC)cc34)C(=O)C(CC(=O)O)NC(=O)OC(C)(C)C)c2c1` (centres undefined) came in with a cytotoxicity at 25 µM of 0%.

The next assay has as its system Trypanosoma brucei. Briefly: Percentage of activity against Trypanosoma brucei at 6.25 uM. The class given is functional.
Conditions: not given
The method, boiled down: as §1
As to `COc1ccc2nc3cc(Cl)ccc3c(NCCCN(CCCNc3c4ccc(Cl)cc4nc4ccc(OC)cc34)C(=O)CCC(=O)N3CCOCC3)c2c1`, the “Inhibition of parasite multiplication” value came to 100%.

Take `COc1ccc2nc3cc(Cl)ccc3c(NCCCN(CCCNc3c4ccc(Cl)cc4nc4ccc(OC)cc34)C(=O)C(CC(=O)O)NC(=O)OC(C)(C)C)c2c1` (centres undefined): the “Inhibition of parasite multiplication” value turned out to be 100%.

The subject of another assay is Trypanosoma brucei. Briefly: Percentage of activity against Trypanosoma brucei at 3.13 uM. The class given is functional.
Conditions: not given
The essentials: as §1
For the compound `COc1ccc2nc3cc(Cl)ccc3c(NCCCN(CCCNc3c4ccc(Cl)cc4nc4ccc(OC)cc34)C(=O)CCC(=O)N3CCOCC3)c2c1`, the Parasite growth inhibition came out at 100%.

With `COc1ccc2nc3cc(Cl)ccc3c(NCCCN(CCCNc3c4ccc(Cl)cc4nc4ccc(OC)cc34)C(=O)C(CC(=O)O)NC(=O)OC(C)(C)C)c2c1` (centres undefined), the Parasite growth inhibition is 100%.

A further assay concerns MRC5. Briefly: Cytotoxicity on MRC-5 cells at 12.5 uM. The class given is functional. Particulars: Homo sapiens. The method, boiled down: as §4
For `COc1ccc2nc3cc(Cl)ccc3c(NCCCN(CCCNc3c4ccc(Cl)cc4nc4ccc(OC)cc34)C(=O)CCC(=O)N3CCOCC3)c2c1`, the cytotoxicity at 12.5 µM was determined as 20%.

For the compound `COc1ccc2nc3cc(Cl)ccc3c(NCCCN(CCCNc3c4ccc(Cl)cc4nc4ccc(OC)cc34)C(=O)C(CC(=O)O)NC(=O)OC(C)(C)C)c2c1` (centres undefined), the cytotoxicity at 12.5 µM is 0%.

A further assay relates to MRC5. Briefly: Cytotoxicity on MRC-5 cells at 6.25 uM. The class given is functional. To be noted: Homo sapiens. The essentials:
as §4
Turning to `COc1ccc2nc3cc(Cl)ccc3c(NCCCN(CCCNc3c4ccc(Cl)cc4nc4ccc(OC)cc34)C(=O)CCC(=O)N3CCOCC3)c2c1`, the cytotoxicity at 6.25 µM worked out at 0%.

`COc1ccc2nc3cc(Cl)ccc3c(NCCCN(CCCNc3c4ccc(Cl)cc4nc4ccc(OC)cc34)C(=O)C(CC(=O)O)NC(=O)OC(C)(C)C)c2c1` (centres undefined) had a cytotoxicity at 6.25 µM of 0%.

In the next assay the test system is MRC5. Briefly: Cytotoxicity on MRC-5 cells at 3.13 uM. The class given is functional. Particulars: Homo sapiens. The essentials: as §4
With `COc1ccc2nc3cc(Cl)ccc3c(NCCCN(CCCNc3c4ccc(Cl)cc4nc4ccc(OC)cc34)C(=O)CCC(=O)N3CCOCC3)c2c1`, the cytotoxicity at 3.13 µM was determined as 0%.

The compound `COc1ccc2nc3cc(Cl)ccc3c(NCCCN(CCCNc3c4ccc(Cl)cc4nc4ccc(OC)cc34)C(=O)C(CC(=O)O)NC(=O)OC(C)(C)C)c2c1` (centres undefined) came in with a cytotoxicity at 3.13 µM of 0%.

As usually defined, the IC50 is the concentration at which inhibition is half-maximal. A low value points to greater potency.

Source of the values: ChEMBL document CHEMBL1133105, “Antimalarial, antitrypanosomal, and antileishmanial activities and cytotoxicity of bis(9-amino-6-chloro-2-methoxyacridines): influence of the linker” (J Med Chem, 2000).
